Plk1 PBD FP = inhibitors of human Plk1 polo box domain binding | actives 0.13% (n = 97,000) | Plk1 PBD phosphopeptide binding, fluorescence polarization | inhibition, %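 (tested at about 20 µM)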 | P53350; in the data active means inhibition above about 34%, passing the limit was not always enough
Target sequence (P53350 whole entry, looked up, the tested form may be a part): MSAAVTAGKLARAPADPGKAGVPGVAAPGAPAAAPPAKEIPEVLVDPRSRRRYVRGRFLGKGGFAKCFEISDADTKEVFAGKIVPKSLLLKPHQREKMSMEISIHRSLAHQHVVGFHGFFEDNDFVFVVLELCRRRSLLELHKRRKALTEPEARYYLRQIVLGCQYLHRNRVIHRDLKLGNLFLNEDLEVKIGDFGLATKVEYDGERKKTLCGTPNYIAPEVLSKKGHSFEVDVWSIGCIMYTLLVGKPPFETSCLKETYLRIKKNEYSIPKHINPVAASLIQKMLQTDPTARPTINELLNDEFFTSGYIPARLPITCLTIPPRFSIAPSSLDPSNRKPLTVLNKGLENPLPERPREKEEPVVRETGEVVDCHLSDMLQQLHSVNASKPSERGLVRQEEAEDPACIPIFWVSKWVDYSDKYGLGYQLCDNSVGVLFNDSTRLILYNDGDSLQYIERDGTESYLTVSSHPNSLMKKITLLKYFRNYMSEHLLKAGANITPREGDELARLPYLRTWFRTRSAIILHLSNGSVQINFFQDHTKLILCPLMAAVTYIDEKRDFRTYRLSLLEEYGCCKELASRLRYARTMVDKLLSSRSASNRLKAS
PTK2B oligo ant = antagonists of human Pyk2 oligomerization; z-score (the deposit names both 25 µM and 10 µM); actives 0.83% (n = 99,000); Q293 cells, Pyk2 FERM NanoBiT luminescence; hits give low values; Q14289;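 active means Z-score of -3 or lower, scaled per plate to the spread of control and sample wells; inactive means z-score above -3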;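 further: negative z-score means lost luminescence so less FERM oligomerization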
HePTP inh = human HePTP phosphatase inhibition; recombinant HePTP phosphatase activity, OD absorbance; P35236; actives 0.64% (n = 110,000); inhibition, % at 20 µM; in the data active means inhibition above about 50%;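 further: plate controls were vehicle for no effect and reference inhibitor for full effect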
AP complement = alternative pathway complement inhibition, orthogonal assay. Human serum alternative complement pathway, LPS-coated ELISA, C3 deposition; tested in compound mixtures. inhibition, % at 5 µM. actives 0.08% (n = 62,000). AID 1235;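 active means inhibition above 30% in each of the two pooled mixtures holding the compound, so the lower value exceeds 30%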;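 further: 0% = serum in Mg-EGTA without compound and 100% = EDTA serum blank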
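Assay system: human serum alternative complement pathway, C3 deposition on LPS-coated wells; Dosing: 5 µM per compound in ten-compound mixtures; Detection: Anti-C3 ELISA, OD 450 nm; Buffer or medium: Mg2+-EGTA GVB++ buffer containing human serum at 1:15 dilution; Timing: 1 h at 37 °C; Replication: two different pools per compound.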
PLK1 inh = inhibitors of human PLK1 kinase. P53350. recombinant PLK1 kinase, TR-FRET peptide phosphorylation. inhibition, % at 10 µM. actives 0.53% (n = 97,000). AID 619;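 active means inhibition of 50% or more in the single-concentration screen; inactive means inhibition below 50%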;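 further: 0% = DMSO max control and 100% = H-89 dihydrochloride min control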
HEK293 NFkB inh = lowers PMA/ionomycin-induced NF-kB signal in HEK293 cells. HEK-293 NF-kB luciferase reporter, luminescence. inhibition, % at 3 µM. actives 0.21% (n = 62,000). AID 465;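 active means inhibition above the mean of all tested compounds plus 3 SD, cut at about 40% in these data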;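 further: 0% = stimulated DMSO wells and 100% = 10 µM reference inhibitor 5653914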
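Timing: 1 h pretreatment, 16 h stimulation, 37 °C; system: HEK-293 cells with stable firefly luciferase reporter driven by four HIV NF-kB elements; doses: 3 µM once, 0.30% DMSO; measured by: luciferase luminescence; control set: DMSO and 10 µM reference inhibitor; repeats: single test; reagent: PMA plus ionomycin mix as NF-kB-activating stimulus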
Starred values were filed as active, the others as inactive; · = no result shown. Sampled rows, rich in hits. Any-hit rate of the full collection: about 1.5%.

SMILES	Plk1 PBD FP	PTK2B oligo ant	HePTP inh	AP complement	PLK1 inh	HEK293 NFkB inh
O=c1nc(/C=C/c2ccc(-c3ccc(F)cc3)o2)cc(C(F)(F)F)[nH]1	-14	·	·	·	-40	·
O=C(CSc1nnc(-c2cccs2)n1-c1cccc(Cl)c1)c1cccc2c1OCCO2	13	-3.1*	·	·	-25	·
COc1ccc(Cl)cc1S(=O)(=O)N1CCN(c2ccc(F)cc2)CC1	1	-2.4	9	4	-8	9
O=C1c2ccccc2C(=O)N1CCSc1nnc(-c2ccncc2)n1-c1ccccc1	·	·	-4	·	·	·
CC(=O)c1sc(NC(=O)c2ccc3c(c2)OCO3)nc1C	·	·	103*	·	·	·
CC(=O)Oc1ccc2cc(-c3nc4ccccc4n3C)c(=O)oc2c1	-15	0.27	-2	-2	-15	-10
Cc1ccc(NC(=O)Nc2nccs2)cc1	·	·	-5	·	·	·
COC(=O)c1cc2sccc2n1CC(=O)Nc1cccc(SC)c1	·	-3.6*	-2	19	·	7
CCCCc1nc2n[nH]c(N)c2c2c1CCC2	7	-1.1	-7	0	35	18
Cc1ccc(S(=O)(=O)NCc2nnc(NC(=O)c3ccc(Br)cc3)s2)cc1	·	·	58*	·	·	·
O=C(CC1C(=O)NCCN1C(=O)Nc1ccccc1)Nc1cccc(C(F)(F)F)c1 (centres undefined)	-1	-3.2*	7	11	-1	10
Cc1ccccc1OCC(=O)N=Nc1c(O)[nH]c(=O)[nH]c1=O	·	·	-12	·	·	·
O=C1NC(=S)N/C1=C\c1ccc(-c2cc([N+](=O)[O-])ccc2Br)o1	·	·	102*	·	·	·
Cc1cc2c(=O)[nH]cnc2s1	-35	1.5	·	·	0	·
O=C1NC(c2ccccc2)=C(c2nc3ccccc3s2)C(c2ccc(F)cc2)N1 (centres undefined)	2	-3.2*	·	·	-10	·
COc1ccc(NC(=O)c2c(C)c(-c3ccc(C)cc3)nc3ccccc23)c(OC)c1	·	·	-4	·	·	·
O=C(Cc1ccc(Cl)cc1)NCc1cccnc1	·	·	1	·	·	·
O=S(=O)(c1ccc(Oc2ccc(S(=O)(=O)N3CCOCC3)cc2)cc1)N1CCOCC1	·	0.46	3	21	·	6
O=[N+]([O-])c1cccc(S(=O)(=O)NCc2cccnc2)c1	·	·	0	·	·	·
O=C(O)c1cc(-c2cccc(Cl)c2)nc2ccccc12	·	·	104*	·	·	·
CCc1ccccc1N1CCN(S(=O)(=O)c2cc(OC)ccc2OC)CC1	-9	-3.3*	3	13	-5	11
Cc1cc(N2C(=O)NC(=O)/C(=C\c3ccc([N+](=O)[O-])o3)C2=O)ccc1Br	·	·	104*	·	·	·
O=C(N/N=C\c1cc(Br)ccc1O)c1cnccn1	·	·	10	·	·	·
Cc1sccc1/C=N/NC(=O)c1cccnc1	·	·	-9	·	·	·
N#CC1=C2SCN(c3ccccc3)CN2C(=O)CC1c1ccccc1Cl (centres undefined)	8	·	6	4	56*	8
SMILES	Plk1 PBD FP	PTK2B oligo ant	HePTP inh	AP complement	PLK1 inh	HEK293 NFkB inh
Cc1ccc(-c2nnc(N3CCN(C(=O)CN4C(=O)c5ccccc5C4=O)CC3)c3ccccc23)cc1	36	1.2	1	-2	-4	-4
O=C(/C=C/c1ccco1)Nc1ccc(Cl)cc1C(=O)O	·	·	102*	·	·	·
C=C(C)COc1ccc(-c2nc(N)ncc2Oc2ccccc2OC)c(O)c1	-33	-4.3*	1	12	-11	25
O=C(CSc1nc(-c2ccco2)cc(C(F)(F)F)n1)NC1CCCC1	18	·	-1	-3	69*	4
C=C(C)COc1ccc(-c2[nH]ncc2Oc2ccccc2OC)c(O)c1	-16	-3.6*	-7	-23	-15	9
CC(C)Cc1nc2n[nH]c(N)c2c2c1CCC2	-1	0.43	0	·	50*	·
CCN(CC)S(=O)(=O)c1ccc(N=Nc2c(C)[nH]n(C(N)=S)c2=O)cc1	-15	-1.1	·	·	-10	·
Cc1nc(SCC(=O)Nc2cc(C)on2)c2c(=O)n(C)c(=O)n(C)c2n1	-15	·	-9	1	-8	10
CCOc1ccc(NC(=O)/C=C/c2ccc([N+](=O)[O-])cc2)cc1	·	·	9	·	·	·
Cn1c(=O)c2c(nc(SCC(=O)Nc3ccc(N4CCOCC4)c(Cl)c3)n2C)n(C)c1=O	·	·	6	6	·	21
COc1ccc(C(=O)N2CCN(Cc3ccc(C)cc3)CC2)cc1OC	·	·	-12	·	·	·
CCCCNC(=O)CS(=O)Cc1nc(-c2cccs2)oc1C (centres undefined)	3	·	0	10	59*	8
COCCn1c(SCC(=O)Nc2nnc(C)s2)nnc1-c1c[nH]c2ccccc12	-11	-0.31	8	10	-8	18
COc1ccc(C2CC(=O)N3C(=C2C#N)SCC3(O)c2ccccc2)cc1 (centres undefined)	-8	-2.7	5	9	-3	29
CCn1nc([N+](=O)[O-])c(C(C#N)c2nc3cc(C(F)(F)F)ccc3s2)c(Cl)c1=O (centres undefined)	11	-3.3*	·	·	22	·
O=C(Nc1c(Cl)cc(Cl)cc1C(=O)NCc1cccnc1)c1ccc(Cl)cc1Cl	57*	0.29	·	·	-8	·
COc1ccc(C(c2nnnn2C2CCCC2)N2CCC(C)CC2)c(OC)c1 (centres undefined)	8	-2.7	-3	10	-6	17
O=S(=O)(c1ccc2c(c1)OCCO2)N1CCC(c2nc3ccc(Cl)cc3[nH]2)CC1	6	-3.4*	11	-12	2	18
CCCCSc1nnc(-c2cc(Br)ccc2N)c(=O)[nH]1	-3	-0.53	12	3	-15	-2
O=C(/C=C/c1ccco1)Nc1ccc(Cl)cc1Cl	·	·	8	·	·	·
O=C(NCCCO)Nc1ccc2nc(-c3ccco3)c(-c3ccco3)nc2c1	-20	·	·	·	52*	·
CCOC(=O)c1c(C)nc(-c2ccccc2)nc1NC(=O)c1ccccc1	·	·	9	·	·	·
CC(C)c1ccc(N2C(=O)NC(=O)/C(=C/c3ccc(F)cc3)C2=O)cc1	·	·	-2	·	·	·
Cc1cc(C)nc(N2CCCC(C(=O)NCCc3ccc(F)cc3)C2)n1 (centres undefined)	-3	0.07	14	-2	-8	10
Cc1ccc2c(CN3CCN(CCO)CC3)cc(=O)oc2c1C	13	-3.5*	·	·	-4	·
SMILES	Plk1 PBD FP	PTK2B oligo ant	HePTP inh	AP complement	PLK1 inh	HEK293 NFkB inh
Cc1ccc(N=C2NC(=O)/C(=C/c3cccc(O)c3)S2)cc1Cl	·	·	60*	·	·	·
COc1cc2cc(C(c3nnnn3C3CCCC3)N3CCCCC3)c(=O)[nH]c2cc1OC (centres undefined)	-8	1.3	7	31*	-11	23
Cn1c2ccc(Cl)cc2c2nc3ccccc3nc21	14	·	8	25	67*	-6
O=C(/C=C/c1cccc([N+](=O)[O-])c1)Nc1ccc2nn(-c3ccccc3)nc2c1	·	·	102*	·	·	·
COc1ccc(C(N)=O)cc1S(=O)(=O)N1CCOCC1	·	·	12	·	·	·
C=CCn1c(SCC(=O)Nc2sc(C)c(C)c2C(=O)OCC)nnc1-c1sc(N)nc1C	-17	-4.5*	9	-8	-9	5
COc1ccc(C2(CNC(C)=O)CCOCC2)cc1OC	12	·	10	19	62*	12
CCOC(=O)c1[nH]c2c(c1C)C(=O)CC(c1ccco1)C2 (centres undefined)	·	·	12	7	·	41*
O=C(CN(C(=O)Cn1nnc(-c2cccs2)n1)c1ccc2c(c1)OCCO2)NCc1ccccc1	-15	-3*	·	·	10	·
C=CCn1c(SCC(=O)NC2CCCCC2)nnc1-c1sc(N)nc1C	4	-0.45	5	7	-3	8
CCN1CCN(c2cc(=O)n(C3CCCCC3)c(=O)[nH]2)CC1	-13	·	4	11	-8	9
